Screening data (PubChem BioAssay)
Shown is part of a subset that was picked to be rich in hits.
N-glyco inh = N-linked glycosylation inhibition | D54 ERlucT glycosylation luciferase reporter, 24 h; percent of 100 nM tunicamycin response | reporter increase, % at 12.5 µM | 360,000 tested, 0.23% active;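 active = mean luciferase reporter signal, scaled so untreated is 0 and the glycosylation-blocking control 100, at or above a set limit in every replicate; inconclusive = mean reaches the limit but not every replicate does; inactive = mean below the limit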;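 also: luciferase carries N-glycosylation sites so blocking glycosylation raises the light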
ALR H2O2 inh = inhibitors of human sulfhydryl oxidase ALR | purified ALR, DTT oxidation, H2O2 HRP-luminol luminescence | inhibition, % (test concentration not listed) | AID 485317 | 290,000 tested, 3.8% active;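 active = mean replicate inhibition above about 79%, with every replicate also reaching it, limit read from the data; inconclusive = only one of the two criteria met; inactive = mean below limit and not every replicate reaching it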
Target sequence (P55789 whole entry, looked up): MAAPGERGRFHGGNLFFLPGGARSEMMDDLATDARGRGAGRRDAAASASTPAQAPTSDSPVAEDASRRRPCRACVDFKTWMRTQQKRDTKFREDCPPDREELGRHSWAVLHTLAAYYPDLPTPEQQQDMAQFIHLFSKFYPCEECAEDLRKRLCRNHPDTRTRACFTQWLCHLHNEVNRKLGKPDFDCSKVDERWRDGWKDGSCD
T cell modulator = modulates CD8 T cell binding to vesicles; response (vesicle binding), % at 7 µM; 2C CD8+ T cell-vesicle binding, flow cytometry; hits give low values; 330,000 tested, 0.068% active;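 active = response, share of CD8 T cells binding vesicles, and their 90th percentile fluorescence all below set limits, cut at about 80% in these data, passing the limit was not always enough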;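 also: values below 100% mean blocked vesicle binding to the CD8+ T cells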
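incubation = binding step 1.5 h, 37 °C, antibody labelling 20 min, ice | test system = 2C mouse CD8+ T cells | read-out basis = percent CD8+ FL2 mean versus row control | controls = Peptide-free naked vesicles (low) and QL9 vesicles with 0.7% DMSO vehicle (high) | detection = flow cytometry of vesicle-bound cells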
A number is an active result; n = inactive; u = inconclusive; x = not tested or not shown.

SMILES | N-glyco inh | ALR H2O2 inh | T cell modulator
COc1ccc(CCNC(=O)COc2coc(CN3c4ccccc4CC3C)cc2=O)cc1OC (stereo not drawn) | n | x | n
Cc1ccc(Nc2nnns2)cc1C | n | 87.2 | n
CC(=O)Oc1oc(-c2ccccc2)nc1C=Nc1ccc(N(C)C)cc1 | n | n | n
Cc1oc(-c2ccccc2Cl)nc1CS(=O)CC(=O)NCCc1ccccc1 (stereo not drawn) | n | 99 | n
c1ccc(C2Oc3ccccc3C3CC(c4cccs4)=NN32)cc1 (stereo not drawn) | n | 97.7 | n
C=CCc1cc(/C=C2/NC(=O)N(CC(=O)OC)C2=O)cc(OC)c1O | n | 98 | n
COc1cccc(CN(C)C(=S)Nc2cccc(C)c2)c1 | n | n | n
CCC(C)c1ccc(O)c(NC(=S)NC(=O)c2cccnc2)c1 (stereo not drawn) | n | 98 | n
Cc1cc(Nc2nc3ccccc3nc2Cl)n(-c2ccccc2C)n1 | n | n | n
CCc1cccc2c(C(=O)CN3C(=O)N(C)C4(CCCCC4)C3=O)c[nH]c12 | n | n | n
CC(=O)NCCNc1nc2cc(-c3cnn(CCC(C)C)c3)sc2c(=O)n1C | n | x | x
COCCOC(=O)C1=C(C)NC2=C(C(=O)CCC2)C1c1ccc(N(C)C)cc1 (stereo not drawn) | n | 100 | n
CCN(CC)C(=O)c1ccc(S(=O)(=O)c2ccccc2)cc1 | n | n | n
O=C(CSc1nc2[nH]c(=O)cc(O)c2s1)Nc1nncs1 | n | x | x
CC1(C)CC(=O)C2=C(C1)NC(=O)NC2c1ccccc1 (stereo not drawn) | n | x | n
CC(C)(C)c1[nH]c2ccccc2c1/C=N/O | n | 99 | n
O=C(N/N=C(/CC(=O)c1cccs1)C(F)(F)F)c1ccc(O)cc1 | n | 80 | n
COc1ccc(N(CC(=O)N2CCN(c3cccc(Cl)c3)CC2)S(=O)(=O)c2c(C)noc2C)cc1 | n | n | n
O=C(O)c1cc(S(=O)(=O)Nc2ccc(N3CCCCC3)cc2)ccc1Cl | n | 98 | n
COc1cc(NS(=O)(=O)c2ccc(NC(=S)NC(=O)C3CCCC3)cc2)nc(OC)n1 | n | n | n
COc1cc(S(=O)(=O)N2CC(=O)Nc3ccccc32)ccc1NC(C)=O | n | n | n
CCOc1cc(NC(=O)c2ccccn2)c(OCC)cc1NC(=O)c1ccccc1 | n | n | n
COc1ccc(-c2nc(CS(=O)(=O)CC(=O)NC3CCCCCC3)c(C)o2)cc1 | n | 98.7 | n
CCC(C)(C)NC(=O)c1ccc(S(=O)(=O)N2CCCCCC2)cc1 | n | x | n
C[C@H](CO)N1C[C@H](C)[C@H](CN(C)S(=O)(=O)c2ccc3ccccc3c2)OCc2cnnn2CCCC1=O | n | x | x
SMILES | N-glyco inh | ALR H2O2 inh | T cell modulator
CCCCNc1cc(F)nc(N)n1 | n | n | n
Cc1cc(C)nc(Nc2ccc(N3CCOCC3)cc2)n1 | n | 99 | n
C/C(=N\NC(=O)CSc1nc2ccccc2o1)c1ccc(O)cc1 | n | 99 | n
CCOC(=O)C1CCN(C(=O)CN(c2ccc(OC)cc2)S(=O)(=O)c2c(C)nn(C)c2C)CC1 | n | x | n
CC(=O)Nc1ccc(SCC(=O)N(C)C2CCS(=O)(=O)C2)cc1 (stereo not drawn) | n | 98.2 | n
COc1cc(C(=O)NCc2nnc(SCC(=O)Nc3cccc(C(F)(F)F)c3)o2)cc(OC)c1OC | n | n | n
CCCCNC(=O)c1sc(=S)n2c1[nH]c(=O)c1ccccc12 | n | x | n
CCc1nc2ccc(C(=O)Nc3cccc(OC)c3)cn2c1N(CC)CCN(C)C | n | x | x
CCOC(=O)c1[nH]c(C)c(C(=O)N2CCOCC2)c1C | n | n | n
Cc1cc(C(=O)N2CCCC(N3CCN(c4cccc(Cl)c4)CC3)C2)nn1C (stereo not drawn) | x | n | n
Cc1ccc(S(=O)(=O)N2CCN(S(=O)(=O)N3CCCCC3)CC2)c(C)c1 | n | 100 | n
C/C(=N/Nc1ccnc2cc(Cl)ccc12)c1ccc(O)cc1 | n | 93 | n
Cc1ccc(S(=O)(=O)NNC(=O)c2cnn(-c3ccc(Cl)cc3)c2C(F)(F)F)cc1 | n | n | n
CC1(C)COC(Cc2ccccc2)=N1 | n | x | x
Cc1ccccc1C(=O)Nc1c2c(nc3ccccc13)CCCC2 | n | x | n
Cc1ccc(/C=C2\SC(=S)N(CCC(=O)NNC(=O)c3ccc(O)cc3)C2=O)cc1 | n | n | n
Nn1c(SCC(=O)Nc2ccc(N3CCOCC3)cc2)nnc1C1CC1 | n | 99 | n
CC1CCCCC1NC(=O)COC(=O)COc1ccccc1F (stereo not drawn) | n | x | n
